Experiments:
Micrococcus luteus [1] = test: Bactericidal activity against Micrococcus luteus MTCC 106 after 24 hrs by two fold dilution method; assay type: functional; conditions: MTCC 106, 24 h
Procedure, shortened: (§1)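 Tubes held 5 mL MHB with two-fold dilutions from 1000 to 7.81 µg/mL and were inoculated with 5 × 10^5 to 1 × 10^6 cells in 0.1 mL MHB, incubated without shaking. Turbidity was checked at 20 h, tubes vortexed and re-incubated 4 h.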

Pseudomonas aeruginosa [2] = test: Antimicrobial activity against Pseudomonas aeruginosa MTCC 741 at 1 mg/disc after 24 hrs by disc diffusion assay; assay type: functional
Procedure, shortened: (§2)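 Disc diffusion on Mueller Hinton agar. Inoculum was grown in MHB for 24 h at 37 °C, swabbed onto the plates and dried for 10 min. Discs with 1 mg compound were left 30 min at room temperature for diffusion, then incubated at 37 °C for 24 h. Inhibition zone was read in mm; run twice. Solvent was the negative control, streptomycin the positive control.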

Klebsiella pneumoniae [3] = test: Bactericidal activity against Klebsiella pneumoniae MTCC 109 after 24 hrs by two fold dilution method; assay type: functional; conditions: MTCC 109, 24 h; procedure, shortened: as §1
Staphylococcus aureus [4] = test: Bactericidal activity against methicillin-resistant Staphylococcus aureus MTCC 96 after 24 hrs by two fold dilution method; assay type: functional; conditions: MTCC 96, 24 h; procedure, shortened: as §1
Proteus vulgaris [5] = test: Antimicrobial activity against Proteus vulgaris MTCC 1771 at 1 mg/disc after 24 hrs by disc diffusion assay; assay type: functional; procedure, shortened: as §2
Bacillus subtilis [6] = test: Antimicrobial activity against Bacillus subtilis MTCC 441 at 1 mg/disc after 24 hrs by disc diffusion assay; assay type: functional; procedure, shortened: as §2
Salmonella typhimurium [7] = test: Antimicrobial activity against Salmonella typhimurium MTCC 1251 after 24 hrs by two fold dilution method; assay type: functional, Salmonella enterica subsp. enterica serovar Typhimurium; conditions: Salmonella enterica, MTCC 1251, 24 h
Procedure, shortened: (§3)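 Broth two-fold serial dilution in 96-well plates from 1000 to 7.81 µg/mL, compound in DMSO (2%). Inoculum was grown in MHB for 24 h at 37 °C; plates were incubated 24 h at 37 °C. 5 µL of broth was spotted onto MHA; MIC was the lowest concentration with no visible growth on agar. Streptomycin was the positive control.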

Klebsiella pneumoniae [8] = test: Antimicrobial activity against Klebsiella pneumoniae MTCC 109 at 1 mg/disc after 24 hrs by disc diffusion assay; assay type: functional; procedure, shortened: as §2
Malassezia pachydermatis [9] = test: Antimicrobial activity against Malassezia pachydermatis after 48 to 72 hrs by two fold dilution method; assay type: functional
Procedure, shortened: (§4)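 Yeast was grown in Sabouraud dextrose broth at 28 °C for 48 h and tested per CLSI reference methods. Two-fold serial dilutions from 1000 to 7.81 µg/mL, compound in DMSO (2%), in 96-well plates, incubated 48–72 h at 28 °C. MIC was the lowest concentration with no visible fungal growth. Ketoconazole was the positive control.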

[10] = tested on: Salmonella enterica subsp. enterica serovar Paratyphi B; test: Antimicrobial activity against Salmonella paratyphi B after 24 hrs by two fold dilution method; assay type: functional; procedure, shortened: as §3
Klebsiella pneumoniae [11] = test: Antimicrobial activity against Klebsiella pneumoniae MTCC 109 after 24 hrs by two fold dilution method; assay type: functional; conditions: MTCC 109, 24 h; procedure, shortened: as §3
Candida albicans [12] = test: Antimicrobial activity against Candida albicans MTCC 227 after 48 to 72 hrs by two fold dilution method; assay type: functional; procedure, shortened: as §4
Staphylococcus aureus [13] = test: Antimicrobial activity against Staphylococcus aureus MTCC 96 after 24 hrs by two fold dilution method; assay type: functional; conditions: MTCC 96, 24 h; procedure, shortened: as §3
Bacillus subtilis [14] = test: Antimicrobial activity against Bacillus subtilis MTCC 441 after 24 hrs by two fold dilution method; assay type: functional; conditions: MTCC 441, 24 h; procedure, shortened: as §3
Malassezia pachydermatis [15] = test: Antimicrobial activity against Malassezia pachydermatis at 1 mg/disc after 24 hrs by disc diffusion assay; assay type: functional
Klebsiella aerogenes [16] = test: Antimicrobial activity against Enterobacter aerogenes MTCC 111 after 24 hrs by two fold dilution method; assay type: functional; conditions: MTCC 111, 24 h; procedure, shortened: as §3
Proteus vulgaris [17] = test: Bactericidal activity against Proteus vulgaris MTCC 1771 after 24 hrs by two fold dilution method; assay type: functional; conditions: MTCC 1771, 24 h; procedure, shortened: as §1
Shigella flexneri [18] = test: Antimicrobial activity against Shigella flexneri MTCC 1457 at 1 mg/disc after 24 hrs by disc diffusion assay; assay type: functional; procedure, shortened: as §2
Bacillus subtilis [19] = test: Bactericidal activity against Bacillus subtilis MTCC 441 after 24 hrs by two fold dilution method; assay type: functional; conditions: MTCC 441, 24 h; procedure, shortened: as §1
Klebsiella aerogenes [20] = test: Antimicrobial activity against Enterobacter aerogenes MTCC 111 at 1 mg/disc after 24 hrs by disc diffusion assay; assay type: functional; procedure, shortened: as §2
Shigella flexneri [21] = test: Bactericidal activity against Shigella flexneri MTCC 1457 after 24 hrs by two fold dilution method; assay type: functional; conditions: MTCC 1457, 24 h; procedure, shortened: as §1
Shigella flexneri [22] = test: Antimicrobial activity against Shigella flexneri MTCC 1457 after 24 hrs by two fold dilution method; assay type: functional; conditions: MTCC 1457, 24 h; procedure, shortened: as §3
[23] = tested on: Salmonella enterica subsp. enterica serovar Paratyphi B; test: Bactericidal activity against Salmonella paratyphi B after 24 hrs by two fold dilution method; assay type: functional; procedure, shortened: as §1
Pseudomonas aeruginosa [24] = test: Antimicrobial activity against Pseudomonas aeruginosa MTCC 741 after 24 hrs by two fold dilution method; assay type: functional; conditions: MTCC 741, 24 h; procedure, shortened: as §3
Salmonella typhimurium [25] = test: Antimicrobial activity against Salmonella typhimurium MTCC 1251 at 1 mg/disc after 24 hrs by disc diffusion assay; assay type: functional, Salmonella enterica subsp. enterica serovar Typhimurium; procedure, shortened: as §2
Proteus vulgaris [26] = test: Antimicrobial activity against Proteus vulgaris MTCC 1771 after 24 hrs by two fold dilution method; assay type: functional; conditions: MTCC 1771, 24 h; procedure, shortened: as §3
Staphylococcus aureus [27] = test: Antimicrobial activity against methicillin-resistant Staphylococcus aureus MTCC 96 after 24 hrs by two fold dilution method; assay type: functional; conditions: MTCC 96, 24 h; procedure, shortened: as §3
Salmonella typhimurium [28] = test: Bactericidal activity against Salmonella typhimurium MTCC 1251 after 24 hrs by two fold dilution method; assay type: functional, Salmonella enterica subsp. enterica serovar Typhimurium; conditions: Salmonella enterica, MTCC 1251, 24 h; procedure, shortened: as §1
Staphylococcus aureus [29] = test: Bactericidal activity against Staphylococcus aureus MTCC 96 after 24 hrs by two fold dilution method; assay type: functional; conditions: MTCC 96, 24 h; procedure, shortened: as §1
Candida albicans [30] = test: Fungicidal activity against Candida albicans MTCC 227 after 48 to 72 hrs by two fold dilution method; assay type: functional
Micrococcus luteus [31] = test: Antimicrobial activity against Micrococcus luteus MTCC 106 after 24 hrs by two fold dilution method; assay type: functional; conditions: MTCC 106, 24 h; procedure, shortened: as §3
Malassezia pachydermatis [32] = test: Fungicidal activity against Malassezia pachydermatis after 48 to 72 hrs by two fold dilution method; assay type: functional
Micrococcus luteus [33] = test: Antimicrobial activity against Micrococcus luteus MTCC 106 at 1 mg/disc after 24 hrs by disc diffusion assay; assay type: functional; procedure, shortened: as §2
Staphylococcus aureus [34] = test: Antimicrobial activity against […] Staphylococcus aureus MTCC 96 at 1 mg/disc after 24 hrs by disc diffusion assay; assay type: functional; procedure, shortened: as §2
Klebsiella aerogenes [35] = test: Bactericidal activity against Enterobacter aerogenes MTCC 111 after 24 hrs by two fold dilution method; assay type: functional; conditions: MTCC 111, 24 h; procedure, shortened: as §1
Candida albicans [36] = test: Antimicrobial activity against Candida albicans MTCC 227 at 1 mg/disc after 24 hrs by disc diffusion assay; assay type: functional
Staphylococcus aureus [37] = test: Antimicrobial activity against Staphylococcus aureus MTCC 96 at 1 mg/disc after 24 hrs by disc diffusion assay; assay type: functional; procedure, shortened: as §2
Pseudomonas aeruginosa [38] = test: Bactericidal activity against Pseudomonas aeruginosa MTCC 741 after 24 hrs by two fold dilution method; assay type: functional; conditions: MTCC 741, 24 h; procedure, shortened: as §1
[39] = tested on: Salmonella enterica subsp. enterica serovar Paratyphi B; test: Antimicrobial activity against Salmonella paratyphi B at 1 mg/disc after 24 hrs by disc diffusion assay; assay type: functional; procedure, shortened: as §2

| SMILES | MBC (Micrococcus luteus [1]) [µg/mL] | inhibition zone (IZ) (Pseudomonas aeruginosa [2]) [mm] | MBC (Klebsiella pneumoniae [3]) [µg/mL] | MBC (Staphylococcus aureus [4]) [µg/mL] | inhibition zone (IZ) (Proteus vulgaris [5]) [mm] | inhibition zone (IZ) (Bacillus subtilis [6]) [mm] | MIC (Salmonella typhimurium [7]) [µg/mL] | inhibition zone (IZ) (Klebsiella pneumoniae [8]) [mm] | MIC (Malassezia pachydermatis [9]) [µg/mL] | MIC [10] [µg/mL] | MIC (Klebsiella pneumoniae [11]) [µg/mL] | MIC (Candida albicans [12]) [µg/mL] | MIC (Staphylococcus aureus [13]) [µg/mL] | MIC (Bacillus subtilis [14]) [µg/mL] | inhibition zone (IZ) (Malassezia pachydermatis [15]) [mm] | MIC (Klebsiella aerogenes [16]) [µg/mL] | MBC (Proteus vulgaris [17]) [µg/mL] | inhibition zone (IZ) (Shigella flexneri [18]) [mm] | MBC (Bacillus subtilis [19]) [µg/mL] | inhibition zone (IZ) (Klebsiella aerogenes [20]) [mm] | further results |
| --- | --- | --- | --- | --- | --- | --- | --- | --- | --- | --- | --- | --- | --- | --- | --- | --- | --- | --- | --- | --- | --- |
| CC(C)C[C@@H](C)N[C@@H](C)[C@H](O)c1ccccc1.Cl | 62.5 | 17 | 62.5 | 125 | 15 | 15 | 125 | 16 | 62.5 | 125 | 62.5 | 62.5 | 62.5 | 125 | 16 | 125 | 250 | 15 | 250 | 14 | MBC (Shigella flexneri [21]): 250 µg/mL; MIC (Shigella flexneri [22]): 125 µg/mL; MBC [23]: 250 µg/mL; MIC (Pseudomonas aeruginosa [24]): 62.5 µg/mL; inhibition zone (IZ) (Salmonella typhimurium [25]): 14 mm; MIC (Proteus vulgaris [26]): 125 µg/mL; MIC (Staphylococcus aureus [27]): 62.5 µg/mL; MBC (Salmonella typhimurium [28]): 250 µg/mL; MBC (Staphylococcus aureus [29]): 125 µg/mL; MFC (Candida albicans [30]): 62.5 µg/mL; MIC (Micrococcus luteus [31]): 62.5 µg/mL; MFC (Malassezia pachydermatis [32]): 62.5 µg/mL; inhibition zone (IZ) (Micrococcus luteus [33]): 16 mm; inhibition zone (IZ) (Staphylococcus aureus [34]): 16 mm; MBC (Klebsiella aerogenes [35]): 125 µg/mL; inhibition zone (IZ) (Candida albicans [36]): 17 mm; inhibition zone (IZ) (Staphylococcus aureus [37]): 17 mm; MBC (Pseudomonas aeruginosa [38]): 125 µg/mL; inhibition zone (IZ) [39]: 13 mm |
| CC[C@H](N[C@H](C)[C@@H](O)c1ccccc1)c1ccccc1.Cl | 31.2 | 16 | 62.5 | 31.2 | 20 | 22 | 62.5 | 24 | 31.2 | 62.5 | 31.2 | 31.2 | 15.6 | 31.2 | 22 | 31.2 | 62.5 | 20 | 62.5 | 20 | MBC (Shigella flexneri [21]): 62.5 µg/mL; MIC (Shigella flexneri [22]): 31.2 µg/mL; MBC [23]: 62.5 µg/mL; MIC (Pseudomonas aeruginosa [24]): 62.5 µg/mL; inhibition zone (IZ) (Salmonella typhimurium [25]): 19 mm; MIC (Proteus vulgaris [26]): 31.2 µg/mL; MIC (Staphylococcus aureus [27]): 31.2 µg/mL; MBC (Salmonella typhimurium [28]): 62.5 µg/mL; MBC (Staphylococcus aureus [29]): 31.2 µg/mL; MFC (Candida albicans [30]): 31.2 µg/mL; MIC (Micrococcus luteus [31]): 31.2 µg/mL; MFC (Malassezia pachydermatis [32]): 31.2 µg/mL; inhibition zone (IZ) (Micrococcus luteus [33]): 23 mm; inhibition zone (IZ) (Staphylococcus aureus [34]): 22 mm; MBC (Klebsiella aerogenes [35]): 31.2 µg/mL; inhibition zone (IZ) (Candida albicans [36]): 20 mm; inhibition zone (IZ) (Staphylococcus aureus [37]): 24 mm; MBC (Pseudomonas aeruginosa [38]): 125 µg/mL; inhibition zone (IZ) [39]: 20 mm |
